From ChEMBL document CHEMBL4513216, “Probing the Open Global Health Chemical Diversity Library for Multistage-Active Starting Points for Next-Generation Antimalarials” (ACS Infect Dis, 2020)

Assay: Toxicity liver stage against HepG2, at 10uM
Type: cell-based
Design: test concentration 10 uM, cell line HepG2-A16-CD81EGFP
Settings: human, HepG2-A16-CD81EGFP cells; read-out: INHIBITION
Outline: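 Uninfected HepG2-A16-CD81EGFP cells, 3 × 10^3 per well, 1536-well, plated on prespotted compound at 10 μM final, parasite-free screening media added to match infected plates; puromycin 10 μM positive, DMSO 0.5% negative; run in parallel with 48 h PbLuc assay at 37 °C, 5% CO2; viability by CellTiter-Glo luminescence, normalized to controls.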

Row | Compound | cytotoxicity at 10 µM
1 | Cn1c(=O)oc2ccc(NC(=O)N3CCc4ccccc4C3)cc21 | -5.66%
2 | CC(NCc1nnc2n1CCCC2)c1nc(C(C)(C)C)no1 (centres undefined) | -39.2%
3 | Cc1ccc(NC(=O)N2C[C@@H]3CC[C@H]2CN(Cc2cscn2)C3)cc1 | -7.47%
4 | Cc1ccc(C(=O)NCCNC(=O)c2cncnc2C)cc1F | 3.91%
5 | Cc1cc(C(=O)N2CCc3nnc(N)cc3C2)c(C)n1C1CC1 | -3.71%
6 | CCc1nnc(CN2CCCCC2Cn2cncn2)o1 (centres undefined) | -1.1%
7 | CN1CC(C)(C)CN(C(=O)CCc2ccccc2)CC1=O | -0.191%
8 | O=C1COC2(CCN(C(=O)c3ccco3)CC2)CN1Cc1cccnc1 | 7.2%
9 | CNC(=O)CN1CCO[C@H]2CN(C(=O)c3ccncc3F)C[C@H]21 | -155%
10 | CCc1nccn1CC(=O)Nc1cccc(C(=O)OC)c1 | -6.88%
11 | CNC(=O)CN1CCCC1c1ccccc1Br (centres undefined) | -2.22%
12 | CC(C)c1cc(C2CCN(C(=O)Cn3cncn3)CC2)[nH]n1 | 3.65%
13 | COCCn1cc2c(n1)C(CNCc1cccc(OC)c1)OCC2 (centres undefined) | -4.52%
14 | COCCn1c(-c2cccc(OC)c2)cnc1NC(=O)NCCC(C)C | 12.9%
15 | COc1ccc(C)cc1CN(Cc1ncc(C)o1)C1CCN(C)C1 (centres undefined) | -0.76%
16 | O=C(c1ccnnc1)N1C[C@H](OCc2ccccn2)[C@H]2COC[C@H]21 | -7.52%
17 | COCCC(=O)N1CCC2(CC1)CC(c1ccccc1)CN(C)C2 (centres undefined) | -14.4%
18 | O=C1NC(c2ccccc2)=N[C@@]12CC[C@@H]1CN(CC3CC3)C[C@@H]12 | 9.79%
19 | Cc1cccc(CN2CC3C[C@]3(NC(=O)c3ccco3)C2)n1 (some centres undefined) | -142%
20 | N#Cc1cnc(NCc2cccc(C(=O)N3CCCC3)c2)c(Cl)c1 | -0.657%
21 | O=C(CC1CN(Cc2ccccc2)CCO1)NCCN1CCOCC1 (centres undefined) | 6.67%
22 | Cc1noc(C)c1C(=O)N1CC[C@H]2C[C@@H](c3nccs3)O[C@@H]2C1 | -1.62%

Row | Compound | cytotoxicity at 10 µM
23 | CC(=O)Nc1nc(SCc2ccc3c(c2)OCO3)ns1 | -8.98%
24 | Cc1ccc(CNC(=O)NC(C)Cn2cccn2)cn1 (centres undefined) | -11.2%
25 | O=C(c1ccoc1)N1CCC(NCc2ccccc2Cl)CC1 | 3.95%
26 | Cc1[nH]ncc1C(C)NCc1ccc(F)cc1 (centres undefined) | 3.28%
27 | COC(=O)C(C)N1CCCc2cc(OC)ccc2C1 (centres undefined) | 11%
28 | CN1CCN(C2COC3(CCN(CC4CC4)CC3)C2)CC1 (centres undefined) | -6.81%
29 | Cc1cc(C(=O)N2CCC3(CC2)c2nc[nH]c2CCN3CC(C)C)no1 | 11.1%
30 | Cc1cc(OC(F)F)c(C(=O)N2CCC(N(C)C)CC2)s1 | 6.9%
31 | Cc1n[nH]c(C)c1CC(=O)N1CCN(C)C2(CCNC(=O)CC2)C1 (centres undefined) | 2.65%
32 | Fc1cccc(CN2CCOC3(COCCN(CC4CC4)C3)C2)c1 (centres undefined) | -111%
33 | CC(=O)N1CCC(Cc2nccnc2-c2ccnn2C)CC1 | -7.3%
34 | Cn1nc(C2CC2)c2c1NC(=O)CC2c1cc(CN2CCCC2)cs1 (centres undefined) | -2.2%
35 | COc1ccc(C(=O)N2CCN(c3cc(CCN)nc(C)n3)CC2)cc1 | -8.56%
36 | O=C(C1CCCO1)N1CCc2onc(-c3ccc(Cl)cc3)c2C1 (centres undefined) | -65.8%
37 | COc1ccc(C(=O)N(CCC#N)Cc2ccccn2)cc1 | 13.1%
38 | CCOc1cc(F)ccc1NS(=O)(=O)c1cc(C)c(C(=O)O)s1 | -10%
39 | Cc1noc(C)c1-c1cccc(C2CCN(CC(=O)N(C)C)CC2)n1 | 6.33%
40 | Cc1nc(NC(=O)C(C)N2CCN(c3ncccn3)CC2)sc1C (centres undefined) | 4.79%
41 | Cc1nn(C)cc1CN(Cc1ccccn1)Cc1ccccc1Cl | 1.2%
42 | CC(=O)N1CCC(n2nccc2-c2cnc(N)nc2)CC1 | 1.3%
43 | CCN(CC)CCN1CCO[C@H]2[C@@H](OCc3ccccn3)CC[C@@H]21 | -7.66%
44 | c1nc(CSc2nnc(C3CC3)s2)cs1 | -5.54%

Row | Compound | cytotoxicity at 10 µM
45 | O=C(Nc1ccccn1)C1CC(=O)N(Cc2ccccn2)C1 (centres undefined) | 2.84%
46 | COc1ccc(CC(=O)Nc2c(C)nc(N3CCOCC3)nc2C)cc1 | 5.39%
47 | CC(C)Nc1nc(N2CCOCC2)nc2c1CN(Cc1ccoc1)CC2 | 1.52%
48 | Cc1nnc(SCC(=O)Nc2csc3nc(=O)c(C)nn23)s1 | 10.8%
49 | CCOCC(=O)N1Cc2cnc(-c3ccccc3)nc2C1 | -1.08%
50 | CN(CC1CCC1)C(=O)c1ccc(-c2nc(C3CC3)n[nH]2)cc1 | -3.26%
51 | COCC(=O)N1CCC2(CCCN(Cc3cc(OC)ccc3F)C2)C1 (centres undefined) | -1.62%
52 | Cc1ccc(-c2cc(C3=NC(=CN4CCN(C)CC4)NO3)[nH]n2)cc1 | -10.5%
53 | CCc1nc(C)sc1CN1CC[C@@](O)(CCOC)[C@H](C)C1 | -1.18%
54 | Cc1nn(C)c(C)c1-c1ccc(=O)n(C(C)C(=O)NC2CCCC2)n1 (centres undefined) | 5.97%
55 | CC(C)NC(=O)[C@@H]1CN(Cc2nccs2)C[C@H]2OCC[C@H]21 | -93.5%
56 | O=C(CC1COCCN1)N1CCC2(CCc3ccccc32)CC1 (centres undefined) | -148%
57 | CCN(Cc1ccccc1)C(=O)CCN1CC(O)C1 | 7.48%
58 | CCN1CC2(CCC1=O)CCN(C(=O)c1ccc(Cl)cc1O)CC2 | -12.8%
59 | O=C(CCc1ccccc1)N1CCCC(c2n[nH]c3nccnc23)C1 (centres undefined) | 20.9%
60 | O=C(c1cccc2c1OCO2)N1CCCC(n2ccnc2)C1 (centres undefined) | -3.29%
61 | COc1ccc(CN[C@@H]2CO[C@H](CNC(=O)NC(C)C)[C@H]2O)cc1 | -4.7%
62 | Cc1ccc(CN2CCCC(c3nnc(CN4CCCCC4)n3C)C2)s1 (centres undefined) | -2.46%
63 | Cn1c(CN2CCOC[C@H]2c2nc(C(C)(C)C)co2)nc2ccccc21 | 4.78%
64 | CC(c1nc(C(C)(C)C)no1)N1CCN(Cc2ccco2)CC1 (centres undefined) | -5.02%
65 | CC(C)c1ccc(NC(=O)Cn2cc(I)cn2)cc1 | 2.77%
66 | CN1CCCC1CNC(=O)CCCOc1ccc(Cl)cc1 (centres undefined) | -9.33%

Row | Compound | cytotoxicity at 10 µM
67 | C[C@@H]1CN(Cc2ccoc2)C[C@]12CCN(CC(=O)N(C)C)C2=O | 2.11%
68 | CCNC(=O)C1CCN(c2cc(-c3ccccc3F)nc3ccnn23)C1 (centres undefined) | 4.31%
69 | CCNC(=O)N1CCC(NC(=O)NCCc2cc3ccccc3o2)C1 (centres undefined) | -51.8%
70 | CCN1CCOCC2(CCCN(C(=O)c3ccccc3F)C2)C1 (centres undefined) | -4.9%
71 | Cc1cc(C)c(C(=O)N2CCCC(C(=O)CCc3ccccc3)C2)cn1 (centres undefined) | -7.12%
72 | Cc1ccc(-c2nc(C(=O)N3CCCC(C(N)=O)C3)cs2)c(C)c1 (centres undefined) | -2.9%
73 | CCOc1cc(CNC(=O)C(C#N)c2nc(C)cs2)ccc1OC(F)F (centres undefined) | 8.61%
74 | O=C1CN(C(=O)C2CN(c3cccc(Cl)c3)CCO2)CCN1 (centres undefined) | -1.77%
75 | O=C(NCc1ccccc1CN1CCC(O)CC1)Nc1ccncc1 | -13.1%
76 | Cc1cc(C[S+]([O-])CC(=O)NCc2cccs2)no1 (centres undefined) | -12.3%
77 | O=C(c1cc[nH]n1)N1CCCC(c2cc(C(F)(F)F)[nH]n2)C1 (centres undefined) | -6.97%
78 | CCN(CC)S(=O)(=O)N1CC[C@H](c2ccccc2)[C@@H]2[C@H]1CCCCN2C | 3.74%
79 | O=C(COc1ccc(-n2cccn2)nn1)NC1CCCCC1 | -1.03%
80 | CC(C)(C)n1ncc2c(=O)n(CC(=O)NCc3ccccc3)cnc21 | 42%
81 | CCOc1ccc(CN(C)C(=O)COc2ccc(C)nc2)cc1 | 22.7%
82 | CCn1nc(C)c(NC(=O)c2cc(NC(=O)C3CC3)n(C)n2)c1C | -0.916%
83 | Cc1ccc(C(=O)N2C[C@@H]3COC[C@]3(COCc3cccnc3)C2)cn1 | 0.719%
84 | CCS(=O)(=O)CC(C)NC(=O)N(C)Cc1cc(Cl)cn1C (centres undefined) | -1.04%
85 | O=C(NC1CC1)N1Cc2[nH]nc(COc3cccnc3)c2C1 | 4.77%
86 | NCC1(c2cccc(C(F)(F)F)c2)CCCCC1 | -8.66%
87 | CC(=O)N1CCC(NC(=O)Cc2nc3nc(C)cc(C)n3n2)CC1 | 8.52%
88 | CCc1cc(N2CCN(c3ccc(Cl)cn3)CC2)n2nccc2n1 | 23.1%

Row | Compound | cytotoxicity at 10 µM
89 | Cc1ccsc1CN1CCCC(CNC(=O)c2ccc(N)nc2)C1 (centres undefined) | -2.25%
90 | COc1c(C2CCCN2C(=O)c2ccc3c(c2)OCO3)c(C)nn1C (centres undefined) | -13.4%
91 | COCCO[C@H]1CCN(c2cc(OC)ncn2)[C@H]1Cc1cccnc1 | -140%
92 | Cc1cc(C)c(CNC(=O)C2COc3ccccc3C2)c(=O)[nH]1 (centres undefined) | -0.102%
93 | COc1cccc(Cn2cc(N3C(=O)CCC3=O)cn2)c1 | -2.75%
94 | CCOc1ccc(N(C)Cc2nnc(C)o2)cc1 | 9.46%
95 | COc1ccccc1N1CCC(NCc2c(C)noc2C)C1 (centres undefined) | 1.81%
96 | Cc1ccc(N2CC3(CCN(c4nccs4)C3)C2)nn1 | -5.85%
97 | C[C@@H]1CN(C(=O)CCc2nncn2C)C[C@@]1(O)C1CCC1 | -4.97%
98 | Cc1noc(CN2CCCC2c2noc(C3CC3)n2)n1 (centres undefined) | -23.6%
99 | CC(C)n1cnc2c1C(C(=O)N1CCOCC1)N(CC1CC1)CC2 (centres undefined) | 7.98%
100 | COc1ccc(NS(=O)(=O)C=c2[nH]c(=O)n3cccc3c2=O)cc1Cl | -1.47%
101 | Cc1n[nH]c(C2CN(CCc3cccs3)CCO2)n1 (centres undefined) | -15.8%
102 | Cn1nnc2c(N3CC(C(=O)NCc4cccs4)C3)ncnc21 | 4.29%
103 | CN(c1cccnn1)[C@@H]1CC[C@@H]2CN(Cc3cccc(C(=O)O)c3)C[C@@H]21 | 6.17%
104 | COc1ccc2cc(C3CN(C(=O)CN4CCCC4)CCO3)ccc2c1 (centres undefined) | -6.88%
105 | CCn1nc(C)cc1C(=O)OCCNc1ncnc2ccccc12 | 61.8%
106 | O=C(C1CCOC1)N1CCN(CCn2cccn2)c2ncccc2C1 (centres undefined) | -104%
107 | Cc1nc(CN2CCN(C(C)c3nc(C4CC4)no3)CC2)oc1C (centres undefined) | -5.95%
108 | COCCN1C(=O)CCC12CCCN(c1ncc(F)cn1)CC2 (centres undefined) | -8.92%
109 | CC(Oc1cc(Cl)cc(Cl)c1)C(=O)NCCS(N)(=O)=O (centres undefined) | -11.7%
